NR2E3 ag-1: NR2E3 agonists in two-hybrid cells, primary screen, cell-based, luminescence, CHO-S, Gal4-NCOR/VP16-NR2E3. Photoreceptor-specific nuclear receptor (Homo sapiens), Q9Y5X4. luciferase. inhibition of corepressor binding, % at 3.98 µM. 360,000 compounds, 0.35% hits. AID 602229, 2012;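 active = inhibition above the mean of all tested compounds plus 3 SD, cut at about 70% in these data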;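 note: higher means lower luciferase signal from less NR2E3 corepressor binding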
Neddyl block: inhibitors of cullin neddylation, primary screen, biochemical, TR-FRET, uHTS, NAE and Ubc12; NEDD8-conjugating enzyme Ubc12 (Homo sapiens) + NEDD8-activating enzyme E1 regulatory …; 360,000 compounds, 0.58% hits; calls only at 25 µM; in the data active = inhibition above about 36%
PG9 Ab binder: binders of HIV-1 gp120 antibody PG9, primary screen, biochemical, TR-FRET. HIV-1 gp120 / PG9 antibody interaction. TR-FRET gp120-PG9 antibody binding. inhibition, % at 6.7 µM. 360,000 compounds, 0.43% hits. AID 624416, 2012; in the data active = inhibition above about 8.5%
Rev-erbA mod: modulators of Rev-erb alpha DNA binding, primary screen, biochemical, FITC-DNA, fluorescence polarization, uHTS | activity, % at 10 µM | Nuclear receptor subfamily 1 group D member 1 (Homo sapiens), P20393 | Rev-erbα–FITC-DNA binding, 90 min | 370,000 compounds, 0.79% hits | AID 1259318, 2017;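 active = activity above about 14%, limit read from the data; passing the limit was not always enough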
Target sequence (P20393 whole entry, looked up): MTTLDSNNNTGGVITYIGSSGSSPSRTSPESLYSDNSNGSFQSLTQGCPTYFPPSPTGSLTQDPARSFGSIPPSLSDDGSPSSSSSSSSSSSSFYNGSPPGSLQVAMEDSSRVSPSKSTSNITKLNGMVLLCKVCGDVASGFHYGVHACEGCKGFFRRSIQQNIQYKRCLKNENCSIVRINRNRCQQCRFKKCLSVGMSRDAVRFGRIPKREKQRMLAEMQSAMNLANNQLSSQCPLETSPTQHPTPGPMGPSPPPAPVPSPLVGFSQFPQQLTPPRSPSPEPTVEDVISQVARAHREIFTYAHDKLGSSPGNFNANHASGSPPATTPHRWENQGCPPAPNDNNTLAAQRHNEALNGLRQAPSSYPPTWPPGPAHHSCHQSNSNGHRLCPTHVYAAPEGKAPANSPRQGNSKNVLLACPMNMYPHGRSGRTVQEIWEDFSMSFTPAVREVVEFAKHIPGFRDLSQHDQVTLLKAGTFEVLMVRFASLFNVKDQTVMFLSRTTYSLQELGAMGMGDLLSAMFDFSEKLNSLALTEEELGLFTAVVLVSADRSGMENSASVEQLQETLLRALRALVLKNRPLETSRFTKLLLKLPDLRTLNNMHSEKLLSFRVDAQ
NR2E3 ag-2: inhibitors of NR2E3-RetCOR corepressor binding, primary screen, NR2E3 agonist project, biochemical, TR-FRET, GST-NR2E3, biotin-RetCOR. 320,000 compounds, 0.12% hits. inhibition of corepressor binding, % at 4.78 µM. 1536-well. Photoreceptor-specific nuclear receptor (Homo sapiens), Q9Y5X4;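 active = percent inhibition above the cutoff of mean plus 3 SD of all tested compounds, set per screening campaign, cut at about 20% in these data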
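System: GST-tagged NR2E3 plus biotinylated RetCOR corepressor; Amount: 1.35 nM GST-tagged NR2E3 final; Dosing: single nominal compound dose of 4.8 µM; Schedule: 5 h incubation at 4 °C; Technique: TR-FRET with europium anti-GST and streptavidin-D2, 340 nm excitation; Controls: biotin wells as high control, 0.6% DMSO wells as low control.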
Neddyl conf: blockade of NEDD8 conjugation to cullin – biochemical, TR-FRET, single concentration, confirmation; shares compounds with Neddyl block; TR-FRET cullin neddylation biochemical assay; calls only at 25 µM; 1,800 compounds, 13% hits; AID 652217, 2013; in the data active = inhibition above about 40%;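 note: neddylation substrate is the cullin 1 ring ligase complex with SKP2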
Of the large screens only hits and unclear results are named; the others gave an inactive call (follow-up assays come after a bar, where shown). Rows were chosen to be rich in hits. Some 2% of all compounds tested hit in one or more screens of this group.

COC(=O)c1ccc(C(=O)OC)c(NC(=O)Oc2ccccc2)c1	none
S=c1[nH]nc(-c2n[nH]c3c2CCC3)n1/N=C/C=C/c1ccco1	Neddyl block active
CCCCNC(=O)c1cc2c(C)cc(C)cc2[nH]1	Neddyl block active | Neddyl conf inactive
CCc1ccc(S(=O)(=O)c2n[nH]n3c2nc(=O)c2ccccc23)cc1	Neddyl block active | Neddyl conf inactive
CC(=O)Nc1ccc(S(=O)(=O)N2CCN(c3cc(C(F)(F)F)ccn3)CC2)cc1	Neddyl block active | Neddyl conf inactive
CCOC(=O)Cn1nc(-c2ccccc2)c2cnc3ccc(C)cc3c21	Neddyl block active | Neddyl conf inactive
CCCCn1nc(C(=O)Nc2ccc(-n3cnnn3)cc2)c2ccccc2c1=O	Neddyl block active | Neddyl conf inactive
Cc1sc(NC(=O)Cc2ccc3c(c2)OCO3)nc1-c1ccc2c(c1)CCN2C(=O)c1ccc(F)cc1	none
CCCCc1c(-c2ccccc2OC)ncn1Cc1ccc(F)cc1F	none (no result: NR2E3 ag-1, Neddyl block, NR2E3 ag-2)
O=C(CCCC1=NS(=O)(=O)c2ccccc2N1)N1CCN(c2ccccc2Cl)CC1	none (no result: NR2E3 ag-1, Neddyl block, PG9 Ab binder, NR2E3 ag-2)
NS(=O)(=O)c1ccc2nc(NC(=O)Nc3ccccc3F)sc2c1	none
CCOC(=O)c1oc2cc(O)cc(C)c2c1C	Neddyl block active (no result: NR2E3 ag-2) | Neddyl conf active
CC(C)OC(=O)/C(=C\c1ccc2c(c1)c1ccccc1n2C)NC(=O)c1ccccc1	Neddyl block active
N#Cc1ccccc1OCC(=O)N1N=C(c2cccs2)CC1c1ccco1 (stereo not given)	Neddyl block active | Neddyl conf inactive
CNC(=S)N/N=C/c1ccc(-c2ccc(C(=O)O)cc2)o1	Neddyl block active
COC(=O)CN(Cc1cn(Cc2ccccc2)nn1)S(=O)(=O)c1ccccc1Br	none (no result: NR2E3 ag-1, Neddyl block, PG9 Ab binder, NR2E3 ag-2)
COc1ccc(OC)c(/C=C/C(=O)NC2=NCCS2)c1	Neddyl block active
CC(=O)Oc1ccc2nc(/C=C/c3ccccc3)oc(=O)c2c1	Neddyl block active | Neddyl conf inactive
NS(=O)(=O)c1cccc(Nc2nc3ccccc3nc2NS(=O)(=O)c2ccc(Cl)cc2)c1	Neddyl block active (no result: NR2E3 ag-2) | Neddyl conf active
N#Cc1cc(O)c(-n2nnc3ccccc32)cc1C#N	Neddyl block active | Neddyl conf inactive
OC[C@@H]1CN(Cc2ccncc2)C[C@H](n2cnc3c(N4CCCC4)ncnc32)O1	none (no result: NR2E3 ag-2)
O=S(=O)(NCc1ccncc1)c1ccccc1	none
Fc1ccc(Cn2cnc3ccccc32)cc1	none
CCCc1cc(=O)oc2c(C)c3occ(C)c3cc12	Neddyl block active | Neddyl conf inactive
O=C(NCc1ccccc1F)C1C2C=CC3(CN(Cc4ccccc4)C(=O)C13)O2 (stereo not given)	none (no result: NR2E3 ag-1, Neddyl block, PG9 Ab binder, NR2E3 ag-2)
COc1ccc2c(c1)C(CC(C)=O)N(c1ccc(-c3cccs3)cc1)C(c1ccsc1)=C2 (stereo not given)	none (no result: NR2E3 ag-2)
Cc1cccc(-n2ncc3c(NC(C)C)ncnc32)c1	Neddyl block active | Neddyl conf inactive
C[C@H](CO)N1C[C@H](C)[C@H](CN(C)S(=O)(=O)c2ccc(F)cc2)Oc2ncc(Br)cc2C1=O	none (no result: NR2E3 ag-2)
Cc1cc(NC(=O)CSc2nc(-c3ccc(Br)cc3)nc3c2c(=O)n(C)c(=O)n3C)no1	none (no result: PG9 Ab binder, Rev-erbA mod)
COc1ccc2cc3cc(C(=O)NCCCN4CCc5ccccc5C4)sc3nc2c1	Neddyl block active | Neddyl conf active
O=C(CSc1ccccc1)NC1CCCCN(Cc2cccc(Cl)c2)C1=O (stereo not given)	none (no result: NR2E3 ag-1, Neddyl block, PG9 Ab binder, NR2E3 ag-2)
CN(CCO)S(=O)(=O)c1ccc2c(c1)C(=NO)c1cc(S(=O)(=O)N(C)CCO)ccc1-2	Neddyl block active | Neddyl conf inactive
CCC1CCCN1Cn1cnc2c([nH]c3ccccc32)c1=O (stereo not given)	Neddyl block active | Neddyl conf inactive
CC(=O)CC[C@@H]1CC[C@]2(CCCN(C(=O)C(C)(C)C)C2)O1	none (no result: NR2E3 ag-1, Neddyl block, PG9 Ab binder, NR2E3 ag-2)
O=C(Cn1c(=O)oc2cccnc21)Nc1ccc(C(F)(F)F)cc1	Neddyl block active | Neddyl conf inactive
Cc1ccc(C(=O)N(Cc2ccco2)c2c(N)n(Cc3ccccc3)c(=O)[nH]c2=O)cc1	none (no result: NR2E3 ag-2)
CCOCCCNC(=O)C(NC(=O)c1ccccc1O)c1ccc(Cl)cc1 (stereo not given)	Neddyl block active (no result: PG9 Ab binder, Rev-erbA mod)
Cc1cc(Br)cn2c(Cc3ccsc3)c(-c3cccc(Cl)c3)nc12	none (no result: NR2E3 ag-2)
O=C(c1cnn2c(C(F)F)cc(-c3ccccc3)nc12)N1CCc2ccccc2C1	Neddyl block active | Neddyl conf inactive
O=S1(=O)c2ccc(N3CCC[C@@H]3CO)cc2OCCCN1C1CC1	none (no result: NR2E3 ag-1, Neddyl block, PG9 Ab binder, NR2E3 ag-2)
Nc1c2c(=O)oc(-c3ccccc3)cc2nn1-c1ccccc1	Neddyl block active | Neddyl conf active
Cc1ccc2c(c1)COc1c3ccc(C(=O)NCC4CC4)cc3nn1-2	Neddyl block active | Neddyl conf active
CCCCc1cc(=O)oc2cc(OC3CCCCC3=O)ccc12 (stereo not given)	Neddyl block active | Neddyl conf inactive
COc1ccc(C2c3[nH]c4ccccc4c3CCN2Cc2ccoc2)c(F)c1 (stereo not given)	Neddyl block active | Neddyl conf inactive
COc1ccc(OCC2CN(C3CCCC3)S(=O)(=O)CCO2)cc1 (stereo not given)	none (no result: NR2E3 ag-1, Neddyl block, NR2E3 ag-2)
COc1cc(OC)cc(C(=O)Nc2ccc(-c3nc4ccccc4o3)cc2)c1	none (not shown: Neddyl block)
O=c1nc2c(-c3ccccc3F)n[nH]n2c2ccccc12	none (not shown: Neddyl block)
NC(=O)c1c(NC(=O)c2ccc(N3C(=O)CCC3=O)cc2)sc2c1CCCC2	none
COc1cccc(/C=N/NC(=O)C(c2ccncc2)N2CCOCC2)c1 (stereo not given)	none
O=C1CCC/C(=N\NC(=O)c2ccc(CSc3cccc4cccnc34)cc2)C1	Neddyl block active | Neddyl conf inactive
Cc1cc(-c2ccccc2)nc(N(C)N)c1S(C)(=O)=O	Neddyl block active | Neddyl conf inactive
COC(=O)c1sc(SC)nc1N	none (no result: NR2E3 ag-1, Neddyl block, PG9 Ab binder, Rev-erbA mod)

Screening data as filed in PubChem BioAssay.
